# An excerpt weighted towards active compounds, which were near 1.4% of everything screened.
# ARFGAP1 inh: rat ARFGAP1 inhibition; 360,000 compounds, 0.26% hits; inhibition, % at 16.5 µM; Q62848; Arfgap1-stimulated ARF1 GTP hydrolysis, GDP FP detection;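 active = inhibition above a per-plate limit, mean inhibition of low control wells plus 3 SD, cut at about 25% in these data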
# Target sequence (Q62848 1-136 limits assumed): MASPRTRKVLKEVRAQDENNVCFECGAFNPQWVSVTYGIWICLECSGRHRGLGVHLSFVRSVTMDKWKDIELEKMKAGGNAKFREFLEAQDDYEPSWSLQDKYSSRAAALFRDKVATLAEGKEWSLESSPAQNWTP
#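 Repeats: one replicate per compound; assay system: rat Arfgap1 catalytic domain, aa 1-136; times: enzyme reaction 120 min at 25 °C after 20 min preincubation; detection: FP of antibody-bound GDP Alexa 633 tracer, ex 620/em 688 nm; benchmarks: high control wells lacking Arfgap1, low control full reaction with DMSO; reagent: human ARF1(Δ1-17)-GTP substrate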
# ASAP1 inh: inhibitors of human ASAP1 ArfGAP activity; Q9ULH1; ASAP1-stimulated ARF1 GTP hydrolysis, GDP FP detection; inhibition, % at 16.5 µM; 360,000 compounds, 0.19% hits; in the data active = inhibition above about 25%
# Target sequence (Q9ULH1 325-724 limits assumed): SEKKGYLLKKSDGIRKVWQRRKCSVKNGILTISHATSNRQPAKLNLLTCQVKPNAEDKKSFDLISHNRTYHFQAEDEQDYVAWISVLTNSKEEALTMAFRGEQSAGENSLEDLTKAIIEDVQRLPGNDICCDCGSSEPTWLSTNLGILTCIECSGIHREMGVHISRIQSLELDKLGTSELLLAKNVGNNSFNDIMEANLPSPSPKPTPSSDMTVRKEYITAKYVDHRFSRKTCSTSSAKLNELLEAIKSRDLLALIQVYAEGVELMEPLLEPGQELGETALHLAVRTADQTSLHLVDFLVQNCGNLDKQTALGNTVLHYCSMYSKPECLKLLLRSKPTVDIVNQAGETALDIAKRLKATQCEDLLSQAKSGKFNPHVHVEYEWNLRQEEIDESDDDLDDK
# MsrA inhibitor: bovine MsrA inhibition. purified bovine MsrA, absorbance read-out. inhibition, % at 15.5 µM. 360,000 compounds, 0.75% hits; in the data active = inhibition above about 4.5%
# MsrA act: activators of bovine methionine sulfoxide reductase A. AID 602163. 360,000 compounds, 0.3% hits. purified bovine MsrA, absorbance read-out. activation, % at 10.6 µM; in the data active = activation above about 7.5%
# Hits are given with their value; . = inactive; / = not tested or not shown.
SMILES,ARFGAP1 inh,ASAP1 inh,MsrA inhibitor,MsrA act
COc1cc2sc3cc(NCC[C@@H]4CCCN4C)ccc3c(=O)c2cc1OC,27,.,.,.
Cn1nccc1C(=O)N1CCCC(N2CCN(Cc3ccc4c(c3)OCO4)CC2)C1 (configuration not stated),.,.,.,.
O=C(Nc1ccc(F)c(Cl)c1)N1CCCCCC1,.,.,.,.
Cc1ccc(C)c(/C(O)=C2\C(=O)C(=O)N(Cc3cccnc3)C2c2cccnc2)c1 (configuration not stated),.,.,4.8,.
COc1ccc(/C=C2\SC(=S)N(CCC(=O)Nc3ccccc3C(=O)O)C2=O)cc1,.,.,.,.
O=C(CCl)NCCN1C(=O)S/C(=C\c2cccnc2)C1=O,.,.,.,.
CCN(CCCNC(=O)C1CCC(=O)N1Cc1ccc(F)cc1)c1cccc(C)c1 (configuration not stated),.,.,.,10.6
COc1cc2cc(C(=O)Nc3ccc4c(c3)OCCO4)[nH]c2cc1OC,.,.,4.6,.
COc1cc(/C=N/NC(=O)c2cccc(NC(=O)c3ccccc3)c2)ccc1O,.,.,4.6,.
COc1ccc(-c2csc(C(O)c3ccc(F)c(OC)c3)n2)cc1 (configuration not stated),.,.,.,.
Cn1cccc1/C=C(/C#N)c1ccc(F)cc1,.,.,5.6,.
O=C1OCCN1C(=O)[C@H]1[C@H](c2ccc([N+](=O)[O-])cc2)C(c2ccc(F)cc2)=NN1c1ccc(Br)cc1,.,.,4.7,.
O=C(Cc1cccs1)N=Nc1c(O)[nH]c2ccccc12,.,.,.,.
COc1cccc(/C=N/NC(=O)c2cnccn2)c1O,.,.,.,.
CC(=O)c1ccc(N2CCN(C(=O)C(=O)c3c(C)[nH]c4ccccc34)CC2)cc1,.,.,4.6,.
CC1(CC(=O)N/N=C/c2ccc(-c3ccc(C(=O)O)cc3)o2)OCCO1,.,.,9.0,.
Cc1ccc2[nH]c(=O)c(CN(Cc3cccnc3)Cc3nnnn3CC3CCCO3)cc2c1 (configuration not stated),.,.,.,.
O=C(O)c1ccc(/C=N\Nc2ccc(S(=O)(=O)N3CCOCC3)cc2[N+](=O)[O-])cc1,.,.,.,.
COc1ccc(/C=N/N=C/c2ccc(OC)c(O)c2)cc1O,.,.,7.1,.
CCCc1cc(=O)oc2cc(OC(C)C(=O)NC3CC(C)(C)NC(C)(C)C3)ccc12 (configuration not stated),.,.,.,.
COc1ccc(NC(=O)CSc2nc(N)c(C(=O)Nc3ccc(N(C)C)cc3)s2)cc1,/,/,/,.
CCc1ccc2[nH]c(=O)c(C(c3nnnn3CCOC)N3CCN(c4ccc(F)cc4)CC3)cc2c1 (configuration not stated),.,.,.,.
Nc1nnc(CC(=O)N/N=C/c2ccc(-c3ccc(F)cc3)o2)s1,.,.,6.1,.
CC1CCN(S(=O)(=O)c2ccc3c(c2)N(CC(=O)NCCN2C(C)CCCC2C)C(=O)CS3)CC1 (configuration not stated),.,.,.,.
COc1ccc(-c2nc3ncccc3o2)cc1NC(=O)c1ccco1,.,.,4.6,.
SMILES,ARFGAP1 inh,ASAP1 inh,MsrA inhibitor,MsrA act
Cc1nn(-c2ccccc2)c(N2CCCC2)c1/C=N/NC(=O)c1cc(-c2ccccc2)nc2ccccc12,.,.,4.6,.
COc1ccc(/C=C/C(=O)N2CCN(c3ccccn3)CC2)c2ccccc12,.,.,.,.
CN1c2ccccc2C(O)=C(C(=O)Nc2ccccc2)S1(=O)=O,.,.,.,.
COC(=O)c1cc(CC(=O)c2ccc(O)cc2O)c(C)o1,.,.,7.2,.
C[C@@H]1CN([C@H](C)CO)C(=O)CCCn2nncc2CO[C@H]1CN(C)Cc1ccccc1,.,.,.,.
CN(CC(=O)Nc1ccc(Cl)cc1)C(=O)CN1C(=O)C2CCCCC2C1=O (configuration not stated),.,.,.,.
CCOc1cc(O)c(-c2[nH]ncc2-c2nc(C)cs2)cc1CC,.,.,.,.
Oc1[nH]c2ccccc2c1C1=NCCCCC1,.,.,4.6,.
C[C@@H](NC(=O)c1nc[nH]c1C(=O)NCc1ccccc1)c1ccccc1,.,.,.,.
Cc1csc(NC(=O)/C=C/c2ccc3c(c2)OCO3)n1,.,.,4.6,.
CC(=O)Nc1cccc(C(=O)OCC(=O)N2CCC(c3ccccc3)=N2)c1,.,.,.,.
CN(Cc1ccccc1)C1=CC(=[N+]2CCCCC2)CC(C)(C)C1,.,.,4.7,.
CC1(C)OC(=O)C(=NNc2ccccc2)C(=O)O1,.,.,.,.
CCCCNC(=O)c1c(N)[nH]c(C(=O)c2ccccc2)c1-c1ccc(Cl)cc1,.,.,.,.
CC(=O)C1=C(O)C=C(c2ccco2)CC1c1ccco1 (configuration not stated),.,.,4.8,.
CN(C)CCNc1c(N)c(=O)oc2ccccc12,.,.,.,.
Cc1ccc(C(=O)Nc2scc(-c3ccccc3)c2C(=O)O)o1,.,.,4.6,.
CCCCOc1ccc(C(=O)NC2CCCCN(C)C2=O)cc1 (configuration not stated),.,.,.,/
C[C@H](CO)N1C[C@H](C)[C@@H](CN(C)Cc2ccncc2)OCc2cnnn2CCCC1=O,.,.,.,.
CC1CC(C)CN(CCCNC(=O)C2CCC(=O)N2C2CCCC2)C1 (configuration not stated),32.3,.,.,.
CCC(C)Nc1nc(-c2c[nH]c3ccccc23)cs1 (configuration not stated),32.0,.,.,.
O=c1c2ccccc2nc(/C=C/c2ccccc2)n1CCCO,.,.,4.6,.
Cc1ccc(NC(=O)CN(C)C(=O)CSc2nccn2C)cc1,.,.,.,.
O=C(Nc1ccc(CN2CCOCC2)cc1)c1ccc(-c2cccc([N+](=O)[O-])c2)o1,36.7,37.0,.,.
COc1cccc(C(=O)OCC(=O)N2CCc3ccccc3C2)c1OC,.,.,.,.
SMILES,ARFGAP1 inh,ASAP1 inh,MsrA inhibitor,MsrA act
CN(C)c1ccc(C=c2c3ccccc3n3c2c2ccccc2[n+]3C)cc1,95.0,59.4,.,.
Cc1ccc(S(=O)(=O)N2CCN(C(C)C(=O)Nc3ccccc3-c3ccccc3)CC2)cc1 (configuration not stated),.,.,.,.
COc1ccc(-c2ccc(/C=C(\NC(=O)c3ccccc3)C(=O)N3CCOCC3)o2)cc1,.,.,4.6,.
COc1ccc(/C=N/N=C(\N)c2nonc2N)cc1OC,.,.,4.6,.
O=C1N/C(=N/N=C/c2ccco2)SC1Cc1ccccc1 (configuration not stated),.,.,4.6,.
Cc1ccc(/C=C2\SC(N)=NC2=O)s1,.,.,.,.
Cc1cc(N=Nc2ccc(C)c(N=Nc3cc(C)c(N)cc3N)c2)c(N)cc1N,25.3,.,.,.
N#Cc1cccnc1N1CCN(C(c2ccnc3ccccc23)c2nnnn2-c2ccc3c(c2)OCCO3)CC1 (configuration not stated),.,.,.,.

# Assay outcomes (PubChem BioAssay)
